Assay results taken from ChEMBL document CHEMBL1121991, “4-Aroyl-1,3-dihydro-2H-imidazol-2-ones, a new class of cardiotonic agents” (1982).

Each molecule was assayed on Canis familiaris (assay: The change in mean arterial blood pressure was determined after 0.1 ug/kg iv administration in dog.).
Format: functional, Canis lupus familiaris
Summary of the method: (§1)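 Anesthetized dogs: a Walton-Brodie strain gauge arch sutured to the left ventricle recorded contractile force, and blood pressure was recorded, after at least 30 min stabilization. Isoproterenol 0.1 μg/kg iv was given to controls or to dogs pretreated with propranolol 0.5 mg/kg iv. The value is the % change from pre-dose control; N = 6 per group; means ± SE; Student's t test.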

| Compound | Change |
| --- | --- |
| CC(C)NCC(O)c1ccc(O)c(O)c1 (stereo not drawn) [ISOPROTERENOL] | -27% |

These molecules were tested on Canis familiaris (assay: The cardiac output was determined after 1.0 mg/kg administration with 20 mg/kg pentobarbital in the dog heart-lung preparation.).
Format: functional, Canis lupus familiaris
Summary of the method: (§2)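 Isolated dog heart-lung preparation from mongrel dogs of either sex (11–19 kg), anesthetized with sodium pentobarbital 35 mg/kg iv. A strain gauge arch on the right ventricle recorded contractile force, EKG lead II gave heart rate, a left atrial cannula and transducer gave LAP, and an extracorporeal flow meter gave aortic flow. Failure was induced by adding pentobarbital to the blood reservoir, then compound was added to the reservoir; readings at 10 min. Five preparations; means ± SE; ANOVA.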

| Compound | Cardiac output |
| --- | --- |
| CCCC(C)C1(CC)C(=O)NC(=O)NC1=O (stereo not drawn) [PENTOBARBITAL] | 613 mL/min |

What follows are molecules tested on Canis familiaris (assay: The stroke work was determined after 1.0 mg/kg administration with 20 mg/kg pentobarbital in the dog heart-lung preparation.).
Format: functional, Canis lupus familiaris
Summary of the method: as §2

| Compound | Stroke work |
| --- | --- |
| CCCC(C)C1(CC)C(=O)NC(=O)NC1=O (stereo not drawn) [PENTOBARBITAL] | 3 g |

What follows are molecules tested on Canis familiaris (assay: Pharmacological activity for Blood pressure, -20% in anesthetized dog was determined after intravenous administration).
Format: functional, Canis lupus familiaris
Summary of the method: (§3)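 Anesthetized dogs; contractile force recorded by a left-ventricular Walton-Brodie strain gauge arch, heart rate from lead II EKG, plus blood pressure. Stabilized at least 30 min, then at least three iv doses given, one compound per animal, with return to basal between doses. Doses for +30% force, +15% rate and −20% BP were extrapolated from dose-response curves; geometric mean where repeated.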

| Compound | Equieffective dose |
| --- | --- |
| CCc1[nH]c(O)nc1C(=O)c1ccc(SC)cc1 | 0.28 mg/kg |
| Cc1[nH]c(O)nc1C(=O)c1ccc(O)cc1 | 2.6 mg/kg |
| COc1ccc(C(=O)c2c(C)n(C)c(=O)n2C)cc1 | 2.6 mg/kg |
| Cc1[nH]c(O)nc1C(=O)c1ccc(Cl)c(Cl)c1 | 2.1 mg/kg |
| Cc1[nH]c(O)nc1C(=O)c1cccs1 | 2.5 mg/kg |
| O=C(c1c[nH]c(O)n1)c1cccs1 | 3.7 mg/kg |
| Cc1[nH]c(O)nc1C(=O)c1ccccc1O | 4.5 mg/kg |
| COc1ccc(C(=O)c2nc(O)n(C)c2C)cc1 | >10 mg/kg |
| COc1ccc(C(=O)c2[nH]c(O)nc2C)cc1OC | 2 mg/kg |
| Cc1nc(O)[nH]c1C(=O)c1ccc(N(C)C)cc1 | >3 mg/kg |
| Cc1[nH]c(O)nc1C(=O)c1ccc(N2CCCC2)cc1 | 4.5 mg/kg |
| Cc1[nH]c(O)nc1C(=O)c1ccccc1 | 2.55 mg/kg |
| CC(=O)n1c(C)c(C(=O)c2ccccc2)n(C(C)=O)c1=O | 6.5 mg/kg |
| Cc1[nH]c(O)nc1C(=O)c1ccc(N2CCOCC2)cc1 | 6.4 mg/kg |
| O=C(c1ccccc1)c1c[nH]c(O)n1 | 4.4 mg/kg |
| Cc1[nH]c(O)nc1C(=O)c1ccc(N2CCCCC2)cc1 | >10 mg/kg |

| Compound | Equieffective dose |
| --- | --- |
| CCc1[nH]c(O)nc1C(=O)c1ccc(OC)c(OC)c1 | 2.35 mg/kg |
| CCc1[nH]c(O)nc1C(=O)c1ccc(OC)cc1 | 0.62 mg/kg |
| Cc1[nH]c(O)nc1C(=O)c1ccc(Cl)cc1 | 0.29 mg/kg |
| CCCc1[nH]c(O)nc1C(=O)c1ccc(SC)cc1 | 2.3 mg/kg |
| Cc1c(C(=O)c2ccc(N(C)C)cc2)n(C(=O)C(C)C)c(=O)n1C(=O)C(C)C | >10 mg/kg |
| Cc1[nH]c(O)nc1C(=O)c1ccc(F)cc1 | 1.03 mg/kg |
| Cc1[nH]c(O)nc1C(=O)c1ccccc1Cl | 2.1 mg/kg |
| COc1ccc(C(=O)c2c[nH]c(O)n2)cc1 | 3.1 mg/kg |
| Cc1[nH]c(O)nc1C(=O)c1ccco1 | 0.72 mg/kg |
| O=C(c1c[nH]c(O)n1)c1ccco1 | 4.2 mg/kg |
| CCc1[nH]c(O)nc1C(=O)c1cccs1 | 1.6 mg/kg |
| Cc1nc(O)[nH]c1C(=O)c1ccc(N2CCN(C)CC2)cc1 | >10 mg/kg |
| CC(=O)n1c(C)c(C(=O)c2ccc(N(C)C)cc2)n(C(C)=O)c1=O | >3 mg/kg |
| CC(=O)n1c(C)c(C(=O)c2ccc(F)cc2)n(C(C)=O)c1=O | 2.5 mg/kg |
| CSc1ccc(C(=O)c2[nH]c(=O)[nH]c2C)cc1 [ENOXIMONE] | 0.55 mg/kg |

What follows are molecules tested on Canis familiaris (assay: The cardiac contractile force was determined after 1.0 mg/kg administration with 20 mg/kg pentobarbital in the dog heart-lung preparation.).
Format: functional, Canis lupus familiaris
Summary of the method: as §2

| Compound | Cardiac contractile force |
| --- | --- |
| CCCC(C)C1(CC)C(=O)NC(=O)NC1=O (stereo not drawn) [PENTOBARBITAL] | 32.2 g |

What follows are molecules tested on Canis familiaris (assay: The heart rate was determined after 1.0 mg/kg administration with 20 mg/kg pentobarbital in the dog heart-lung preparation.).
Format: functional, Canis lupus familiaris
Summary of the method: as §2

| Compound | Heart rate |
| --- | --- |
| CCCC(C)C1(CC)C(=O)NC(=O)NC1=O (stereo not drawn) [PENTOBARBITAL] | 133 beats min-1 |

Each molecule was assayed on Canis familiaris (assay: Pharmacological activity for Contractile force, +30% in anesthetized dog was determined after intravenous administration).
Format: functional, Canis lupus familiaris
Summary of the method: as §3

| Compound | Equieffective dose |
| --- | --- |
| CCc1[nH]c(O)nc1C(=O)c1ccc(SC)cc1 | 0.07 mg/kg |
| Cc1[nH]c(O)nc1C(=O)c1ccc(O)cc1 | 0.25 mg/kg |
| COc1ccc(C(=O)c2c(C)n(C)c(=O)n2C)cc1 | 4.7 mg/kg |
| Cc1[nH]c(O)nc1C(=O)c1ccc(Cl)c(Cl)c1 | 0.7 mg/kg |
| Cc1[nH]c(O)nc1C(=O)c1cccs1 | 0.28 mg/kg |
| O=C(c1c[nH]c(O)n1)c1cccs1 | 0.72 mg/kg |
| Cc1[nH]c(O)nc1C(=O)c1ccccc1O | 3.28 mg/kg |
| COc1ccc(C(=O)c2nc(O)n(C)c2C)cc1 | >10 mg/kg |
| COc1ccc(C(=O)c2[nH]c(O)nc2C)cc1OC | 0.4 mg/kg |
| Cc1nc(O)[nH]c1C(=O)c1ccc(N(C)C)cc1 | 0.36 mg/kg |
| Cc1[nH]c(O)nc1C(=O)c1ccc(N2CCCC2)cc1 | >10 mg/kg |
| Cc1[nH]c(O)nc1C(=O)c1ccccc1 | 0.23 mg/kg |
| CC(=O)n1c(C)c(C(=O)c2ccccc2)n(C(C)=O)c1=O | 3 mg/kg |
| Cc1[nH]c(O)nc1C(=O)c1ccc(N2CCOCC2)cc1 | 1.2 mg/kg |
| O=C(c1ccccc1)c1c[nH]c(O)n1 | 3.91 mg/kg |
| Cc1[nH]c(O)nc1C(=O)c1ccc(N2CCCCC2)cc1 | >10 mg/kg |

| Compound | Equieffective dose |
| --- | --- |
| CCc1[nH]c(O)nc1C(=O)c1ccc(OC)c(OC)c1 | 0.18 mg/kg |
| CCc1[nH]c(O)nc1C(=O)c1ccc(OC)cc1 | 0.15 mg/kg |
| Cc1[nH]c(O)nc1C(=O)c1ccc(Cl)cc1 | 0.18 mg/kg |
| CCCc1[nH]c(O)nc1C(=O)c1ccc(SC)cc1 | 1.13 mg/kg |
| Cc1c(C(=O)c2ccc(N(C)C)cc2)n(C(=O)C(C)C)c(=O)n1C(=O)C(C)C | 2.45 mg/kg |
| CSc1ccc(C(=O)c2c[nH]c(O)n2)cc1 | 0.5 mg/kg |
| Cc1[nH]c(O)nc1C(=O)c1ccc(F)cc1 | 0.38 mg/kg |
| Cc1[nH]c(O)nc1C(=O)c1ccccc1Cl | 0.48 mg/kg |
| COc1ccc(C(=O)c2c[nH]c(O)n2)cc1 | 0.78 mg/kg |
| Cc1[nH]c(O)nc1C(=O)c1ccco1 | 1.05 mg/kg |
| O=C(c1c[nH]c(O)n1)c1ccco1 | 1.84 mg/kg |
| CCc1[nH]c(O)nc1C(=O)c1cccs1 | 0.41 mg/kg |
| Cc1nc(O)[nH]c1C(=O)c1ccc(N2CCN(C)CC2)cc1 | >10 mg/kg |
| CC(=O)n1c(C)c(C(=O)c2ccc(N(C)C)cc2)n(C(C)=O)c1=O | 0.36 mg/kg |
| CC(=O)n1c(C)c(C(=O)c2ccc(F)cc2)n(C(C)=O)c1=O | 1 mg/kg |
| CSc1ccc(C(=O)c2[nH]c(=O)[nH]c2C)cc1 [ENOXIMONE] | 0.12 mg/kg |

What follows are molecules tested on Canis familiaris (assay: The stroke volume was determined after 1.0 mg/kg administration with 20 mg/kg pentobarbital in the dog heart-lung preparation.).
Format: functional, Canis lupus familiaris
Summary of the method: as §2

| Compound | Stroke volume |
| --- | --- |
| CCCC(C)C1(CC)C(=O)NC(=O)NC1=O (stereo not drawn) [PENTOBARBITAL] | 4.6 mL |

Each molecule was assayed on Canis familiaris (assay: The change in cardiac contractile force was determined after 0.1 ug/kg iv administration in dog.).
Format: functional, Canis lupus familiaris, Heart
Summary of the method: as §1

| Compound | Change |
| --- | --- |
| CC(C)NCC(O)c1ccc(O)c(O)c1 (stereo not drawn) [ISOPROTERENOL] | 133% |

These molecules were tested on Canis familiaris (assay: The left atrial pressure was determined after 1.0 mg/kg administration with 20 mg/kg pentobarbital in the dog heart-lung preparation.).
Format: functional, Canis lupus familiaris, Cardiac atrium
Summary of the method: as §2

| Compound | Left atrial pressure |
| --- | --- |
| CCCC(C)C1(CC)C(=O)NC(=O)NC1=O (stereo not drawn) [PENTOBARBITAL] | 12.1 mmHg |

Each molecule was assayed on Canis familiaris (assay: Pharmacological activity for heart rate +15% in anesthetized dog was determined after intravenous administration).
Format: functional, Canis lupus familiaris
Summary of the method: as §3

| Compound | Equieffective dose |
| --- | --- |
| CCc1[nH]c(O)nc1C(=O)c1ccc(SC)cc1 | 0.54 mg/kg |
| Cc1[nH]c(O)nc1C(=O)c1ccc(O)cc1 | 1.3 mg/kg |
| COc1ccc(C(=O)c2c(C)n(C)c(=O)n2C)cc1 | >10 mg/kg |
| Cc1[nH]c(O)nc1C(=O)c1ccc(Cl)c(Cl)c1 | 4 mg/kg |
| Cc1[nH]c(O)nc1C(=O)c1cccs1 | 5.4 mg/kg |
| O=C(c1c[nH]c(O)n1)c1cccs1 | >10 mg/kg |
| Cc1[nH]c(O)nc1C(=O)c1ccccc1O | >10 mg/kg |
| COc1ccc(C(=O)c2nc(O)n(C)c2C)cc1 | >10 mg/kg |
| COc1ccc(C(=O)c2[nH]c(O)nc2C)cc1OC | 1.05 mg/kg |
| Cc1nc(O)[nH]c1C(=O)c1ccc(N(C)C)cc1 | 2.2 mg/kg |
| Cc1[nH]c(O)nc1C(=O)c1ccc(N2CCCC2)cc1 | 8.5 mg/kg |
| Cc1[nH]c(O)nc1C(=O)c1ccccc1 | 1.55 mg/kg |
| CC(=O)n1c(C)c(C(=O)c2ccccc2)n(C(C)=O)c1=O | >10 mg/kg |
| Cc1[nH]c(O)nc1C(=O)c1ccc(N2CCOCC2)cc1 | >10 mg/kg |
| O=C(c1ccccc1)c1c[nH]c(O)n1 | 4 mg/kg |
| Cc1[nH]c(O)nc1C(=O)c1ccc(N2CCCCC2)cc1 | >10 mg/kg |

| Compound | Equieffective dose |
| --- | --- |
| CCc1[nH]c(O)nc1C(=O)c1ccc(OC)c(OC)c1 | >3 mg/kg |
| CCc1[nH]c(O)nc1C(=O)c1ccc(OC)cc1 | 0.23 mg/kg |
| Cc1[nH]c(O)nc1C(=O)c1ccc(Cl)cc1 | 4 mg/kg |
| CCCc1[nH]c(O)nc1C(=O)c1ccc(SC)cc1 | 3 mg/kg |
| Cc1c(C(=O)c2ccc(N(C)C)cc2)n(C(=O)C(C)C)c(=O)n1C(=O)C(C)C | >10 mg/kg |
| CSc1ccc(C(=O)c2c[nH]c(O)n2)cc1 | 1.05 mg/kg |
| Cc1[nH]c(O)nc1C(=O)c1ccc(F)cc1 | >3 mg/kg |
| Cc1[nH]c(O)nc1C(=O)c1ccccc1Cl | 2.2 mg/kg |
| COc1ccc(C(=O)c2c[nH]c(O)n2)cc1 | 1.85 mg/kg |
| Cc1[nH]c(O)nc1C(=O)c1ccco1 | 3.3 mg/kg |
| O=C(c1c[nH]c(O)n1)c1ccco1 | 4.3 mg/kg |
| CCc1[nH]c(O)nc1C(=O)c1cccs1 | 1.45 mg/kg |
| Cc1nc(O)[nH]c1C(=O)c1ccc(N2CCN(C)CC2)cc1 | 9.1 mg/kg |
| CC(=O)n1c(C)c(C(=O)c2ccc(N(C)C)cc2)n(C(C)=O)c1=O | >3 mg/kg |
| CC(=O)n1c(C)c(C(=O)c2ccc(F)cc2)n(C(C)=O)c1=O | >8 mg/kg |
| CSc1ccc(C(=O)c2[nH]c(=O)[nH]c2C)cc1 [ENOXIMONE] | 1.5 mg/kg |
